Reference: ChEMBL document CHEMBL1949561, “Synthesis and triplex-forming ability of oligonucleotides bearing 1-substituted 1H-1,2,3-triazole nucleobases” (Bioorg Med Chem, 2011)

Experiments:
Format in all cases: nucleic-acid assay
Nucleic Acid [1] = assay: Binding affinity to 5'-GCTAAAAAGAGAGAGAGATCG-3'/5'- CGATCTCTCTCTCTTTTTAGC-3' double stranded DNA assessed as melting temperature at 1.5 uM in sodium phosphate buffer at pH 7 by UV spectrophotometric analysis
Outline: (§1)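 UV melting of triplexes between each modified TFO and the 21-bp duplex target, in 7 mM sodium phosphate buffer (pH 7.0), 140 mM KCl and 10 mM MgCl₂. Each oligonucleotide at 1.5 µM final. Absorbance followed at 260 nm from 5 °C to 85 °C, scanned at 0.5 °C/min, to give Tm.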

Nucleic Acid [2] = assay: Binding affinity to 5'-GCTAAAAAGAAAGAGAGATCG-3'/5'- CGATCTCTCTTTCTTTTTAGC-3' double stranded DNA assessed as melting temperature at 1.5 uM in sodium phosphate buffer at pH 7 by UV spectrophotometric analysis; outline: as §1
Nucleic Acid [3] = assay: Binding affinity to5'-GCTAAAAAGACAGAGAGATCG-3'/5'- CGATCTCTCTGTCTTTTTAGC-3' double stranded DNA assessed as melting temperature at 1.5 uM in sodium phosphate buffer at pH 7 by UV spectrophotometric analysis; outline: as §1
Nucleic Acid [4] = assay: Binding affinity to 5'-GCTAAAAAGATAGAGAGATCG-3'/5'- CGATCTCTCTATCTTTTTAGC-3' double stranded DNA assessed as melting temperature at 1.5 uM in sodium phosphate buffer at pH 7 by UV spectrophotometric analysis; outline: as §1

| SMILES | Tm (Nucleic Acid [1]) | Tm (Nucleic Acid [2]) | Tm (Nucleic Acid [3]) | Tm (Nucleic Acid [4]) |
| --- | --- | --- | --- | --- |
| Cc1cn([C@H]2C[C@H](OP(=O)(O)OC[C@H]3O[C@@H](n4cc(C)c(=O)[nH]c4=O)C[C@@H]3OP(=O)(O)OC[C@H]3O[C@@H](n4cc(C)c(N)nc4=O)C[C@@H]3OP(=O)(O)OC[C@H]3O[C@@H](n4cc(C)c(=O)[nH]c4=O)C[C@@H]3OP(=O)(O)OC[C@H]3O[C@@H](n4cc(C)c(N)nc4=O)C[C@@H]3OP(=O)(O)OC[C@H]3O[C@@H](n4cc(C)c(=O)[nH]c4=O)C[C@@H]3OP(=O)(O)OC[C@H]3O[C@@H](c4cn(-c5ccccc5C(=O)O)nn4)C[C@@H]3OP(=O)(O)OC[C@H]3O[C@@H](n4cc(C)c(=O)[nH]c4=O)C[C@@H]3OP(=O)(O)OC[C@H]3O[C@@H](n4cc(C)c(N)nc4=O)C[C@@H]3OP(=O)(O)OC[C@H]3O[C@@H](n4cc(C)c(=O)[nH]c4=O)C[C@@H]3OP(=O)(O)OC[C@H]3O[C@@H](n4cc(C)c(=O)[nH]c4=O)C[C@@H]3OP(=O)(O)OC[C@H]3O[C@@H](n4cc(C)c(=O)[nH]c4=O)C[C@@H]3OP(=O)(O)OC[C@H]3O[C@@H](n4cc(C)c(=O)[nH]c4=O)C[C@@H]3OP(=O)(O)OC[C@H]3O[C@@H](n4cc(C)c(=O)[nH]c4=O)C[C@@H]3O)[C@@H](COP(=O)(O)O[C@H]3C[C@H](n4cc(C)c(=O)[nH]c4=O)O[C@@H]3CO)O2)c(=O)nc1N | 12 °C | < 10 °C | 17 °C | 15 °C |
| Cc1cn([C@H]2C[C@H](OP(=O)(O)OC[C@H]3O[C@@H](n4cc(C)c(=O)[nH]c4=O)C[C@@H]3OP(=O)(O)OC[C@H]3O[C@@H](n4cc(C)c(N)nc4=O)C[C@@H]3OP(=O)(O)OC[C@H]3O[C@@H](n4cc(C)c(=O)[nH]c4=O)C[C@@H]3OP(=O)(O)OC[C@H]3O[C@@H](n4cc(C)c(N)nc4=O)C[C@@H]3OP(=O)(O)OC[C@H]3O[C@@H](n4cc(C)c(=O)[nH]c4=O)C[C@@H]3OP(=O)(O)OC[C@H]3O[C@@H](c4cn(C5CCCCC5)nn4)C[C@@H]3OP(=O)(O)OC[C@H]3O[C@@H](n4cc(C)c(=O)[nH]c4=O)C[C@@H]3OP(=O)(O)OC[C@H]3O[C@@H](n4cc(C)c(N)nc4=O)C[C@@H]3OP(=O)(O)OC[C@H]3O[C@@H](n4cc(C)c(=O)[nH]c4=O)C[C@@H]3OP(=O)(O)OC[C@H]3O[C@@H](n4cc(C)c(=O)[nH]c4=O)C[C@@H]3OP(=O)(O)OC[C@H]3O[C@@H](n4cc(C)c(=O)[nH]c4=O)C[C@@H]3OP(=O)(O)OC[C@H]3O[C@@H](n4cc(C)c(=O)[nH]c4=O)C[C@@H]3OP(=O)(O)OC[C@H]3O[C@@H](n4cc(C)c(=O)[nH]c4=O)C[C@@H]3O)[C@@H](COP(=O)(O)O[C@H]3C[C@H](n4cc(C)c(=O)[nH]c4=O)O[C@@H]3CO)O2)c(=O)nc1N | < 10 °C | < 10 °C | 20 °C | 12 °C |
| Cc1cn([C@H]2C[C@H](OP(=O)(O)OC[C@H]3O[C@@H](n4cc(C)c(=O)[nH]c4=O)C[C@@H]3OP(=O)(O)OC[C@H]3O[C@@H](n4cc(C)c(N)nc4=O)C[C@@H]3OP(=O)(O)OC[C@H]3O[C@@H](n4cc(C)c(=O)[nH]c4=O)C[C@@H]3OP(=O)(O)OC[C@H]3O[C@@H](n4cc(C)c(N)nc4=O)C[C@@H]3OP(=O)(O)OC[C@H]3O[C@@H](n4cc(C)c(=O)[nH]c4=O)C[C@@H]3OP(=O)(O)OC[C@H]3O[C@@H](c4cn(-c5cccnc5O)nn4)C[C@@H]3OP(=O)(O)OC[C@H]3O[C@@H](n4cc(C)c(=O)[nH]c4=O)C[C@@H]3OP(=O)(O)OC[C@H]3O[C@@H](n4cc(C)c(N)nc4=O)C[C@@H]3OP(=O)(O)OC[C@H]3O[C@@H](n4cc(C)c(=O)[nH]c4=O)C[C@@H]3OP(=O)(O)OC[C@H]3O[C@@H](n4cc(C)c(=O)[nH]c4=O)C[C@@H]3OP(=O)(O)OC[C@H]3O[C@@H](n4cc(C)c(=O)[nH]c4=O)C[C@@H]3OP(=O)(O)OC[C@H]3O[C@@H](n4cc(C)c(=O)[nH]c4=O)C[C@@H]3OP(=O)(O)OC[C@H]3O[C@@H](n4cc(C)c(=O)[nH]c4=O)C[C@@H]3O)[C@@H](COP(=O)(O)O[C@H]3C[C@H](n4cc(C)c(=O)[nH]c4=O)O[C@@H]3CO)O2)c(=O)nc1N | 15 °C | 12 °C | 24 °C | 15 °C |
| Cc1cn([C@H]2C[C@H](OP(=O)(O)OC[C@H]3O[C@@H](n4cc(C)c(=O)[nH]c4=O)C[C@@H]3OP(=O)(O)OC[C@H]3O[C@@H](n4cc(C)c(N)nc4=O)C[C@@H]3OP(=O)(O)OC[C@H]3O[C@@H](n4cc(C)c(=O)[nH]c4=O)C[C@@H]3OP(=O)(O)OC[C@H]3O[C@@H](n4cc(C)c(N)nc4=O)C[C@@H]3OP(=O)(O)OC[C@H]3O[C@@H](n4cc(C)c(=O)[nH]c4=O)C[C@@H]3OP(=O)(O)OC[C@H]3O[C@@H](c4cn(-c5cccc(CO)c5)nn4)C[C@@H]3OP(=O)(O)OC[C@H]3O[C@@H](n4cc(C)c(=O)[nH]c4=O)C[C@@H]3OP(=O)(O)OC[C@H]3O[C@@H](n4cc(C)c(N)nc4=O)C[C@@H]3OP(=O)(O)OC[C@H]3O[C@@H](n4cc(C)c(=O)[nH]c4=O)C[C@@H]3OP(=O)(O)OC[C@H]3O[C@@H](n4cc(C)c(=O)[nH]c4=O)C[C@@H]3OP(=O)(O)OC[C@H]3O[C@@H](n4cc(C)c(=O)[nH]c4=O)C[C@@H]3OP(=O)(O)OC[C@H]3O[C@@H](n4cc(C)c(=O)[nH]c4=O)C[C@@H]3OP(=O)(O)OC[C@H]3O[C@@H](n4cc(C)c(=O)[nH]c4=O)C[C@@H]3O)[C@@H](COP(=O)(O)O[C@H]3C[C@H](n4cc(C)c(=O)[nH]c4=O)O[C@@H]3CO)O2)c(=O)nc1N | < 10 °C | < 10 °C | 23 °C | 14 °C |
| Cc1cn([C@H]2C[C@H](OP(=O)(O)OC[C@H]3O[C@@H](n4cc(C)c(=O)[nH]c4=O)C[C@@H]3OP(=O)(O)OC[C@H]3O[C@@H](n4cc(C)c(N)nc4=O)C[C@@H]3OP(=O)(O)OC[C@H]3O[C@@H](n4cc(C)c(=O)[nH]c4=O)C[C@@H]3OP(=O)(O)OC[C@H]3O[C@@H](n4cc(C)c(N)nc4=O)C[C@@H]3OP(=O)(O)OC[C@H]3O[C@@H](n4cc(C)c(=O)[nH]c4=O)C[C@@H]3OP(=O)(O)OC[C@H]3O[C@@H](c4cn(-c5ccccc5O)nn4)C[C@@H]3OP(=O)(O)OC[C@H]3O[C@@H](n4cc(C)c(=O)[nH]c4=O)C[C@@H]3OP(=O)(O)OC[C@H]3O[C@@H](n4cc(C)c(N)nc4=O)C[C@@H]3OP(=O)(O)OC[C@H]3O[C@@H](n4cc(C)c(=O)[nH]c4=O)C[C@@H]3OP(=O)(O)OC[C@H]3O[C@@H](n4cc(C)c(=O)[nH]c4=O)C[C@@H]3OP(=O)(O)OC[C@H]3O[C@@H](n4cc(C)c(=O)[nH]c4=O)C[C@@H]3OP(=O)(O)OC[C@H]3O[C@@H](n4cc(C)c(=O)[nH]c4=O)C[C@@H]3OP(=O)(O)OC[C@H]3O[C@@H](n4cc(C)c(=O)[nH]c4=O)C[C@@H]3O)[C@@H](COP(=O)(O)O[C@H]3C[C@H](n4cc(C)c(=O)[nH]c4=O)O[C@@H]3CO)O2)c(=O)nc1N | < 10 °C | 17 °C | 25 °C | 15 °C |
